Experimental data published in PMC6431256 (Biochemistry, 2018).

Biological target: full-length Pin1 (Pin1FL) (Homo sapiens, UniProt Q13526)
Test: NMR 15N-1H HSQC titration, binding to full-length Pin1
Summary of the method: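 15N-labeled Pin1FL and Pin1WW were expressed separately in M9 medium with 15NH4Cl, induced with 1 mM IPTG at OD600 0.5 for 4 h, and purified by Ni affinity and gel filtration (20 mM HEPES pH 7.5, 50 mM NaCl, 5 mM EDTA; Pin1FL with 1 mM TCEP). Unlabeled phosphopeptides (dialyzed into matching buffer) were titrated at 0–637 µM into 100 µM protein. 1H-15N HSQC spectra were recorded at 25 °C and 600 MHz. Apparent KD was fitted from chemical shift changes, with 15N weighted 0.17.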

Sequence of full-length Pin1 (Pin1FL) (Q13526 whole entry): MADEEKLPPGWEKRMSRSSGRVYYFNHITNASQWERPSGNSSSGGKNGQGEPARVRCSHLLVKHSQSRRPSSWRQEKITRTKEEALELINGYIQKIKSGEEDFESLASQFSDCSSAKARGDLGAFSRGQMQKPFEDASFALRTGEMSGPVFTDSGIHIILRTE

interaction strength with Pin1 among H1 peptides (Pin1FL and Pin1WW, in words): fairly low affinity
apparent affinity for full-length Pin1 relative to WW domain (compared with Pin1WW): decrease
Substance: KVAKpSPKKAKAW [H1.5]
